According to ChEMBL document CHEMBL3608279, “Discovery and Characterization of a Water-Soluble Prodrug of a Dual Inhibitor of Bacterial DNA Gyrase and Topoisomerase IV” (ACS Med Chem Lett, 2015):
Converted amounts (≈) assume the structure as drawn.

Legend:
[1] = system: Staphylococcus aureus; test: Antibacterial activity against methicillin-resistant Staphylococcus aureus 509 in po dosed neutropenic CD1 mouse pneumonia model assessed as decrease in bacterial burden in lung administered as bid measured after 24 hrs; assay type: functional; conditions: for MIC: Staphylococcus aureus, 509, Lung
Outline: (§1)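 Neutropenic female CD-1 mice, 6 per group, infected in the lung with the MRSA isolate. Oral dosing began 3 h after challenge at 7.5, 15 and 30 mg/kg BID. Lungs were taken after 24 h of treatment and bacterial burden counted as CFU. Early-control and vehicle-treated groups served as reference. The levofloxacin comparator was given TID subcutaneously.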

[2] = system: Staphylococcus aureus; test: Antibacterial activity against methicillin/levofloxacin-resistant Staphylococcus aureus 156 in po dosed neutropenic CD1 mouse pneumonia model assessed as decrease in bacterial burden in lung administered as bid measured after 24 hrs; assay type: functional; conditions: for MIC: Staphylococcus aureus, 156, Lung; outline: as §1
[3] = system: Plasma; test: Drug uptake in rat plasma at 3 mg/kg, po by LC-MS/MS analysis; assay type: ADME, organism-based; conditions: in vivo
Outline: (§2)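 Prodrug given orally to rat and dog at 3 mg/kg and to monkey at 30 mg/kg. Plasma parent exposure measured, with oral dosing of the parent at the same nominal dose as comparator.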

[4] = system: Plasma; test: Drug uptake in dog plasma at 3 mg/kg, po by LC-MS/MS analysis; assay type: ADME, organism-based, Canis lupus familiaris; conditions: in vivo; outline: as §2
[5] = system: Plasma; test: Drug uptake in monkey plasma at 30 mg/kg, po by LC-MS/MS analysis; assay type: ADME, organism-based, Macaca mulatta; conditions: rhesus monkey, in vivo; outline: as §2
[6] = system: Plasma; test: Drug uptake in dog plasma at 1 mg/kg, iv measured at 4 hrs by LC-MS/MS analysis; assay type: ADME, organism-based, Canis lupus familiaris; conditions: in vivo
Outline: (§3)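 Single IV dose, 1 mg/kg nominal, given to rat, dog and monkey. Plasma sampled over time for both prodrug and parent, with the parent exposure expressed as AUC. Dosing the parent itself IV at the same nominal dose served as the comparator.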

[7] = system: Plasma; test: Drug uptake in rat plasma at 1 mg/kg, iv measured at 4 hrs by LC-MS/MS analysis; assay type: ADME, organism-based; conditions: in vivo; outline: as §3
[8] = system: Plasma; test: Drug uptake in monkey plasma at 1 mg/kg, iv measured at 4 hrs by LC-MS/MS analysis; assay type: ADME, organism-based, Macaca mulatta; conditions: rhesus monkey, in vivo; outline: as §3
[9] = system: Staphylococcus aureus; test: Antibacterial activity against Staphylococcus aureus ATCC 29213; assay type: functional
[10] = system: Enterococcus faecalis; test: Antibacterial activity against Enterococcus faecalis ATCC 29212; assay type: functional
[11] = system: Enterococcus faecium; test: Antibacterial activity against Enterococcus faecium ATCC 49624; assay type: functional
[12] = system: Streptococcus pneumoniae; test: Antibacterial activity against Streptococcus pneumoniae ATCC 10015; assay type: functional
[13] = target: DNA gyrase (Staphylococcus aureus, UniProt P0A0K8+P20831); test: Inhibition of Staphylococcus aureus DNA gyrase; assay type: protein-complex assay
[14] = target: Topoisomerase IV (Staphylococcus aureus, UniProt P0C1S7+P0C1U9); test: Inhibition of Staphylococcus aureus DNA topoisomerase 4; assay type: protein-complex assay
[15] = (§4) Apparent permeability across apical to basolateral side in MDCK cells; assay type: ADME, cell-based, Canis lupus familiaris; conditions: dog
Outline: (§5)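 Papp measured in wild-type MDCK cells in both apical-to-basolateral and basolateral-to-apical directions; values expressed in units of 1 × 10–6 cm/sec.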

[16] = (§6) Apparent permeability across basolateral to apical side in MDCK cells; assay type: ADME, cell-based, Canis lupus familiaris; conditions: dog; outline: as §5
[17] = system: Plasma; test: Prodrug conversion in rat plasma assessed as formation of 1-ethyl-3-[6-fluoro-5-[2-(1-hydroxy-1-methyl-ethyl)pyrimidin-5-yl]-7-[(2R)-tetrahydrofuran-2-yl]-1H-benzimidazol-2-yl]urea at 3 mg/kg, po by LC-MS/MS analysis; assay type: ADME, organism-based; conditions: in vivo; outline: as §2
[18] = system: Plasma; test: Prodrug conversion in dog plasma assessed as formation of 1-ethyl-3-[6-fluoro-5-[2-(1-hydroxy-1-methyl-ethyl)pyrimidin-5-yl]-7-[(2R)-tetrahydrofuran-2-yl]-1H-benzimidazol-2-yl]urea at 3 mg/kg, po by LC-MS/MS analysis; assay type: ADME, organism-based, Canis lupus familiaris; conditions: in vivo; outline: as §2
[19] = system: Plasma; test: Prodrug conversion in monkey plasma assessed as formation of 1-ethyl-3-[6-fluoro-5-[2-(1-hydroxy-1-methyl-ethyl)pyrimidin-5-yl]-7-[(2R)-tetrahydrofuran-2-yl]-1H-benzimidazol-2-yl]urea at 30 mg/kg, po by LC-MS/MS analysis; assay type: ADME, organism-based, Macaca mulatta; conditions: rhesus monkey, in vivo; outline: as §2
[20] = system: Liver; test: Prodrug conversion in rat liver S9 fractions assessed as formation of 1-ethyl-3-[6-fluoro-5-[2-(1-hydroxy-1-methyl-ethyl)pyrimidin-5-yl]-7-[(2R)-tetrahydrofuran-2-yl]-1H-benzimidazol-2-yl]urea by Michaelis-Menten plot analysis; assay type: ADME, subcellular, Liver S9 fraction
Outline: (§7)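 Prodrug incubated across 1 to 1000 μM in liver and intestinal S9 fractions from rat, dog, monkey and human. Formation of the parent compound was followed to characterize conversion kinetics.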

[21] = system: Liver; test: Prodrug conversion in dog liver S9 fractions assessed as formation of 1-ethyl-3-[6-fluoro-5-[2-(1-hydroxy-1-methyl-ethyl)pyrimidin-5-yl]-7-[(2R)-tetrahydrofuran-2-yl]-1H-benzimidazol-2-yl]urea by Michaelis-Menten plot analysis; assay type: ADME, subcellular, Canis lupus familiaris, Liver S9 fraction; outline: as §7
[22] = Prodrug conversion in monkey liver S9 fractions assessed as formation of 1-ethyl-3-[6-fluoro-5-[2-(1-hydroxy-1-methyl-ethyl)pyrimidin-5-yl]-7-[(2R)-tetrahydrofuran-2-yl]-1H-benzimidazol-2-yl]urea by Michaelis-Menten plot analysis; assay type: ADME, subcellular, Macaca mulatta, Liver S9 fraction; conditions: rhesus monkey; outline: as §7
[23] = system: Liver; test: Prodrug conversion in human liver S9 fractions assessed as formation of 1-ethyl-3-[6-fluoro-5-[2-(1-hydroxy-1-methyl-ethyl)pyrimidin-5-yl]-7-[(2R)-tetrahydrofuran-2-yl]-1H-benzimidazol-2-yl]urea by Michaelis-Menten plot analysis; assay type: ADME, subcellular, Liver S9 fraction; outline: as §7
[24] = system: Intestine; test: Prodrug conversion in rat intestine S9 fractions assessed as formation of 1-ethyl-3-[6-fluoro-5-[2-(1-hydroxy-1-methyl-ethyl)pyrimidin-5-yl]-7-[(2R)-tetrahydrofuran-2-yl]-1H-benzimidazol-2-yl]urea by Michaelis-Menten plot analysis; assay type: ADME, tissue-based; outline: as §7
[25] = Prodrug conversion in dog intestine S9 fractions assessed as formation of 1-ethyl-3-[6-fluoro-5-[2-(1-hydroxy-1-methyl-ethyl)pyrimidin-5-yl]-7-[(2R)-tetrahydrofuran-2-yl]-1H-benzimidazol-2-yl]urea by Michaelis-Menten plot analysis; assay type: ADME, tissue-based, Canis lupus familiaris; outline: as §7
[26] = Prodrug conversion in monkey intestine S9 fractions assessed as formation of 1-ethyl-3-[6-fluoro-5-[2-(1-hydroxy-1-methyl-ethyl)pyrimidin-5-yl]-7-[(2R)-tetrahydrofuran-2-yl]-1H-benzimidazol-2-yl]urea by Michaelis-Menten plot analysis; assay type: ADME, tissue-based, Macaca mulatta; conditions: rhesus monkey; outline: as §7
[27] = Prodrug conversion in human intestine S9 fractions assessed as formation of 1-ethyl-3-[6-fluoro-5-[2-(1-hydroxy-1-methyl-ethyl)pyrimidin-5-yl]-7-[(2R)-tetrahydrofuran-2-yl]-1H-benzimidazol-2-yl]urea by Michaelis-Menten plot analysis; assay type: ADME, tissue-based; outline: as §7
[28] = system: Staphylococcus aureus; test: Antibacterial activity against methicillin/levofloxacin-resistant Staphylococcus aureus 156 in neutropenic CD1 mouse pneumonia model assessed as decrease in bacterial burden in lung at 30 mg/kg, po bid measured after 24 hrs; assay type: functional; outline: as §1
[29] = system: Staphylococcus aureus; test: Antibacterial activity against methicillin-resistant Staphylococcus aureus 509 in neutropenic CD1 mouse pneumonia model assessed as decrease in bacterial burden in lung at 30 mg/kg, po bid measured after 24 hrs; assay type: functional; outline: as §1
[30] = system: Plasma; test: Prodrug conversion in dog plasma assessed as formation of 1-ethyl-3-[6-fluoro-5-[2-(1-hydroxy-1-methyl-ethyl)pyrimidin-5-yl]-7-[(2R)-tetrahydrofuran-2-yl]-1H-benzimidazol-2-yl]urea at 1 mg/kg, iv measured at 4 hrs by LC-MS/MS analysis; assay type: ADME, organism-based, Canis lupus familiaris; conditions: in vivo; outline: as §3
[31] = system: Plasma; test: Prodrug conversion in monkey plasma assessed as formation of 1-ethyl-3-[6-fluoro-5-[2-(1-hydroxy-1-methyl-ethyl)pyrimidin-5-yl]-7-[(2R)-tetrahydrofuran-2-yl]-1H-benzimidazol-2-yl]urea at 1 mg/kg, iv measured at 4 hrs by LC-MS/MS analysis; assay type: ADME, organism-based, Macaca mulatta; conditions: rhesus monkey, in vivo; outline: as §3
[32] = Aqueous solubility of the compound at pH 7; assay type: physicochemical; conditions: buffer
[33] = system: Plasma; test: Prodrug conversion in rat plasma assessed as formation of 1-ethyl-3-[6-fluoro-5-[2-(1-hydroxy-1-methyl-ethyl)pyrimidin-5-yl]-7-[(2R)-tetrahydrofuran-2-yl]-1H-benzimidazol-2-yl]urea at 1 mg/kg, iv measured at 4 hrs by LC-MS/MS analysis; assay type: ADME, organism-based; conditions: in vivo; outline: as §3
[34] = system: MDCK; test: as §4; assay type: ADME, cell-based, Canis lupus familiaris; conditions: dog; outline: as §5
[35] = system: MDCK; test: as §6; assay type: ADME, cell-based, Canis lupus familiaris; conditions: dog; outline: as §5

Chain of Topoisomerase IV (P0C1U9 whole entry): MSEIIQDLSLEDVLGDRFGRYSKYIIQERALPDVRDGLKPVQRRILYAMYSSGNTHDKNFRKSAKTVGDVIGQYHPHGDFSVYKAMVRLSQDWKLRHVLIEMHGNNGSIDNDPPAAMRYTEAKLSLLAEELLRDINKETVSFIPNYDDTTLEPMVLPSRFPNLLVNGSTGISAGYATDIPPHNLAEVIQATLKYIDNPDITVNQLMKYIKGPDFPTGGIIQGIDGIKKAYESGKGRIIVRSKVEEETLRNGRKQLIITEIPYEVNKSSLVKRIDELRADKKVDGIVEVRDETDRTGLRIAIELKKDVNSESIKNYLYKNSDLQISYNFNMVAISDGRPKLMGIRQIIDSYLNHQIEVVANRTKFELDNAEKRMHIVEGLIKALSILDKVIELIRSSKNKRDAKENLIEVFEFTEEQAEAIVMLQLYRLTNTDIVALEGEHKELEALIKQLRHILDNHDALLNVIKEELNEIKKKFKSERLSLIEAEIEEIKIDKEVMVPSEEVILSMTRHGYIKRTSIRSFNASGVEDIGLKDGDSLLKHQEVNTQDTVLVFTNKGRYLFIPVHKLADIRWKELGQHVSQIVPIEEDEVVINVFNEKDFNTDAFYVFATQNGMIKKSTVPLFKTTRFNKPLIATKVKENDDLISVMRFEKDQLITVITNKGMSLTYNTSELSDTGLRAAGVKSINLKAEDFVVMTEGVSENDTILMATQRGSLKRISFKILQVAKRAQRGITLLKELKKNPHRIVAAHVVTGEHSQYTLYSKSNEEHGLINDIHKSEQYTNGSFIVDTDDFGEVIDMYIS
Chain of Topoisomerase IV (P0C1S7 whole entry): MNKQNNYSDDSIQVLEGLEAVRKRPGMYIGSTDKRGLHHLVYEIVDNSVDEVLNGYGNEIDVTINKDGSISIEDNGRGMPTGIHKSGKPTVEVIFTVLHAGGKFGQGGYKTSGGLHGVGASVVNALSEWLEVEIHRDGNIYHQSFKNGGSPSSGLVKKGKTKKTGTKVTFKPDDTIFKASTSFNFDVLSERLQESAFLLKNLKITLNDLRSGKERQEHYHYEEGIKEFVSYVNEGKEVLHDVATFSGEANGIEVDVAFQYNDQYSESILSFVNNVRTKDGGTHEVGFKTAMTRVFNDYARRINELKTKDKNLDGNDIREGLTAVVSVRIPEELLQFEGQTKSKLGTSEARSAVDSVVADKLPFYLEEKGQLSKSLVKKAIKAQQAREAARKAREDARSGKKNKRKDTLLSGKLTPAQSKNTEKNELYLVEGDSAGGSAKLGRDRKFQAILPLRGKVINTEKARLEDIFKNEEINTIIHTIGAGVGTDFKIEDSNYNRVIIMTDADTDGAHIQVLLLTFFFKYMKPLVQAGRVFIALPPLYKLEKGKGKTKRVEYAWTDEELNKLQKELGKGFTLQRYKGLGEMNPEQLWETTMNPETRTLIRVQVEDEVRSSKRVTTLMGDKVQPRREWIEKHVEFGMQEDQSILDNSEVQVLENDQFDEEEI
Chain of DNA gyrase (P0A0K8 whole entry): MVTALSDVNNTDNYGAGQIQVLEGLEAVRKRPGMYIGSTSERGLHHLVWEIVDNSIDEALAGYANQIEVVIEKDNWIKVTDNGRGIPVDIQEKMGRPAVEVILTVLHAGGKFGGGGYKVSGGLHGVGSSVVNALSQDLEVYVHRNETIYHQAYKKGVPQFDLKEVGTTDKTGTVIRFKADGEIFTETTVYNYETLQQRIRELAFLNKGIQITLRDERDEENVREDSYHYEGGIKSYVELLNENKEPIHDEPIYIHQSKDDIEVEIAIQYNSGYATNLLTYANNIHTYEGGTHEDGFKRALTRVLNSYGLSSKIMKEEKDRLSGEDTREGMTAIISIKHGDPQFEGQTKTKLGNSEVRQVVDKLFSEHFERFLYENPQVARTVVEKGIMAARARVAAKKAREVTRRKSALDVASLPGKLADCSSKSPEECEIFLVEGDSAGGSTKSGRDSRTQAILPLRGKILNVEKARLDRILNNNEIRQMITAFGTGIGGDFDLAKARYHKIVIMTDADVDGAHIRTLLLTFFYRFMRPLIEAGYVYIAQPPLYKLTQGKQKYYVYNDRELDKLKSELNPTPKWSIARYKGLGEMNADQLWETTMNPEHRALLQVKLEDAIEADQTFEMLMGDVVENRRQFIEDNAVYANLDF
Chain of DNA gyrase (P20831 whole entry): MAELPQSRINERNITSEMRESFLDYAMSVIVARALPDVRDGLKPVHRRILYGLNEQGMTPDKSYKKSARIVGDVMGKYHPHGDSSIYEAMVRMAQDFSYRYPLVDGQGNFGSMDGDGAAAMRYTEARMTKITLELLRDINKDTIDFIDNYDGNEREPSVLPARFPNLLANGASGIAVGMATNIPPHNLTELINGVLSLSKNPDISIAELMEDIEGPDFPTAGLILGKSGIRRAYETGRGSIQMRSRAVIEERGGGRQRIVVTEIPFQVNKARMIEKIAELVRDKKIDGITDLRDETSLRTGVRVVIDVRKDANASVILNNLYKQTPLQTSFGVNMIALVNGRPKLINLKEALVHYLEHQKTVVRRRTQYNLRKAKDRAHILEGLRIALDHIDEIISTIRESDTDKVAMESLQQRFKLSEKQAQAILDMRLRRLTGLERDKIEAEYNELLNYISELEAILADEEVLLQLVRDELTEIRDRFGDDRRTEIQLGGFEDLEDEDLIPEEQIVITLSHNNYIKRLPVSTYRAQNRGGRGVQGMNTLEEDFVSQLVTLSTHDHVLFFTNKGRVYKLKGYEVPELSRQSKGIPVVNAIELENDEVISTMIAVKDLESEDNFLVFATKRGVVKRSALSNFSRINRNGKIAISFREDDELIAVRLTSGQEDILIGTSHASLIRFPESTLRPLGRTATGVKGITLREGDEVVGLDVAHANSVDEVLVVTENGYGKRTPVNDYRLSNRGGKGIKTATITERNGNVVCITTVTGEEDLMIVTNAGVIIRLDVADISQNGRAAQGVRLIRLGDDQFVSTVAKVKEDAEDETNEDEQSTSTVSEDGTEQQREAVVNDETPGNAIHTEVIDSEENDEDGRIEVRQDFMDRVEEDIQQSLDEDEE

In the case of `CCNC(=O)Nc1nc2cc(-c3cnc(C(C)(C)O)nc3)c(F)c([C@H]3CCCO3)c2[nH]1`, the MIC [1] is reported as 0.06 mg/L (≈ 0.14 µM), the MIC [2] is reported as 0.06 mg/L (≈ 0.14 µM) and the Drug uptake [3] is reported as “Active”. The Drug uptake [4] was “Active”, the Drug uptake [5] was “Active” and the Drug uptake [6] was “Active”. For the same molecule, the Drug uptake [7] was “Active”, the Drug uptake [8] was “Active” and the MIC [9] was 0.016 mg/L (≈ 0.0373 µM). For the same molecule, the MIC [10] was 0.016 mg/L (≈ 0.0373 µM), the MIC [11] was 0.063 mg/L (≈ 0.147 µM) and the MIC [12] was ≤ 0.008 mg/L. The Ki [13] was < 0.009 µM, the Ki [14] was 0.012 µM and the Papp A→B [15] was 95 nm/s. For the same molecule, the Papp B→A [16] was 163 nm/s.

With `CCNC(=O)Nc1nc2cc(-c3cnc(C(C)(C)OP(=O)(O)O)nc3)c(F)c([C@H]3CCCO3)c2[nH]1` the Drug metabolism [17] was “metabolite_detected”, the Drug metabolism [18] was “metabolite_detected” and the Drug metabolism [19] was “metabolite_detected”. It also gave a Km [20] of 49.8 µM, a Vmax [20] of 45.5 pmol/min/mg and a Km [21] of 256 µM. For the same molecule, the Vmax [21] was 19.3 pmol/min/mg, the Km [22] was 122 µM and the Vmax [22] was 25.2 pmol/min/mg. The Km [23] was 137 µM, the Vmax [23] was 45.8 pmol/min/mg and the Km [24] was 736 µM. The Vmax [24] was 958 pmol/min/mg, the Km [25] was 998 µM and the Vmax [25] was 1162 pmol/min/mg. The Km [26] was 5180 µM, the Vmax [26] was 1974 pmol/min/mg and the Vmax [27] was > 1000 pmol/min/mg. For the same molecule, the Activity [1] was “Dose-dependent effect”, the Activity [2] was “Dose-dependent effect” and the Activity [28] was >3 deltalog10CFU. For the same molecule, the Activity [29] was >3 deltalog10CFU, the Drug metabolism [30] was “metabolite_detected” and the Drug metabolism [31] was “metabolite_detected”. For the same molecule, the solubility [32] was 75 mg/mL (≈ 148000 µM), the MIC [9] was 8 mg/L (≈ 15.7 µM) and the MIC [10] was 1 mg/L (≈ 1.97 µM). The MIC [11] was 4 mg/L (≈ 7.87 µM), the MIC [12] was 0.25 mg/L (≈ 0.492 µM) and the Ki [13] was < 0.009 µM. For the same molecule, the Ki [14] was 0.03 µM, the Drug metabolism [33] was “metabolite_detected” and the Papp [34] was “impermeable”. The Papp [35] was “impermeable”.

Work on `C[C@H]1COc2c(N3CCN(C)CC3)c(F)cc3c(=O)c(C(=O)O)cn1c23.C[C@H]1COc2c(N3CCN(C)CC3)c(F)cc3c(=O)c(C(=O)O)cn1c23.O` [LEVOFLOXACIN] yielded an MIC [1] of 0.25 mg/L and an MIC [2] of 8 mg/L.
